High-throughput results from PubChem BioAssay.
PGE2 EP2 inh: inhibitors of human EP2 prostaglandin E2 receptor | P43116 | C6 glioma cells expressing human EP2, cAMP TR-FRET; cells stimulated with saturating PGE2 | inhibition, % at 25 µM | 260,000 tested, 0.52% active;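 active means percent inhibition above 40 after rounding to a whole number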;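 further: rat C6 glioma host cells with rolipram phosphodiesterase inhibitor present; the protocol text gives 20 µM as final concentration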
Target sequence (P43116 whole entry, looked up): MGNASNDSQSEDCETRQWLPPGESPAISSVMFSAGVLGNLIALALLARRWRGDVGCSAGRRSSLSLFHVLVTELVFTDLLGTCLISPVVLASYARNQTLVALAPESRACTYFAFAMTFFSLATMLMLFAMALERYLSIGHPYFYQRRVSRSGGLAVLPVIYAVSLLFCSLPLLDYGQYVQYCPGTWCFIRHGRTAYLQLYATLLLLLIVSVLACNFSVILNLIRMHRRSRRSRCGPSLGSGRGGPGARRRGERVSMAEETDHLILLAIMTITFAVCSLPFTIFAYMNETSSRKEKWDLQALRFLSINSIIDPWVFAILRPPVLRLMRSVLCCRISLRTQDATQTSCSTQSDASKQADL
OX1R antag-1: OX1R (human) antagonism. OX1R-expressing cells, FRET antagonist read-out. inhibition, % at 6.6 µM. 330,000 tested, 1.8% active. O43613; in the data active means inhibition mostly above about 38%, no sharp cut-off; inactive means mostly below about 40%;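 further: 0% = agonist challenge alone and 100% = reference antagonist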
EP2 mod: modulators of human EP2 prostaglandin E2 receptor; 260,000 tested, 0.83% active; EP2-expressing cells, cAMP HTRF FRET, PGE2 co-stimulation; AID 940; P43116; induction, % at 25 µM;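 active means compounds whose cAMP rise, as percent of the full-agonist control response, exceeds 60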;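 further: rat C6 glioma line stably carrying human EP2 under a CMV promoter; the protocol text gives 20 µM as final concentration; 100% = response of wells given 1 µM PGE2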
CHO parental Ca: counter-screen: ATP calcium response change in parental CHO cells; parental CHO-K1, ATP-induced calcium, Fluo-8 fluorescence; inhibition, % at 5.6 µM; 330,000 tested, 0.63% active; AID 463079;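 active means inhibition above that plate's mean sample inhibition plus 3 SD, cut at about 26% in these data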;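 further: 0% = ATP-challenged DMSO wells and 100% = DMSO wells without ATP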
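Test system: parental CHO cells; detection: calcium-sensitive Fluo-8 fluorescence; evaluation: percent inhibition of calcium signal; also added: ATP as calcium-mobilizing challenge; repeats: one well per compound; control set: ATP-challenged DMSO wells low, unchallenged DMSO wells high; compound: single nominal dose of 5.6 µM per compound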
GPR7 antagonist: human neuropeptides B/W receptor 1 antagonism; P48145; GPR7-expressing cells, fluorescence antagonist assay; inhibition, % at 4.4 µM; 290,000 tested, 1.1% active; AID 1861; in the data active means inhibition above about 16%, passing the limit was not always enough;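 further: cells stimulated with the agonist NPW; 0% = agonist with vehicle and 100% = vehicle without agonist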
Target sequence (P48145 whole entry, looked up): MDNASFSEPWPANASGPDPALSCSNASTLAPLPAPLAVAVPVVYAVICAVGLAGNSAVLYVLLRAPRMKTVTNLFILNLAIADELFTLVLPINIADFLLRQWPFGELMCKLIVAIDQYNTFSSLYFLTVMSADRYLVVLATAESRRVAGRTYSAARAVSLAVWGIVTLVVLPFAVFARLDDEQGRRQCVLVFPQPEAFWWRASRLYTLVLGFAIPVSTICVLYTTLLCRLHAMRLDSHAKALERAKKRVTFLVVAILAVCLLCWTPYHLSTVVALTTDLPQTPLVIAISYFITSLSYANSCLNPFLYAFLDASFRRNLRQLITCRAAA
OX1R antag-2: human HCRTR1 antagonism; O43613; CHO/OX1R cells, Fluo-8 calcium fluorescence, orexin A; inhibition, % at 5 µM; 330,000 tested, 0.43% active;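 active means inhibition above its plate's threshold, mean inhibition of all tested compounds on the plate plus 3 SD, cut at about 37% in these data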;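 further: 0% = orexin A challenge wells and 100% = SB-334867-A antagonist wells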
* marks the source's active call; other numbers are inactive results; · = no result shown. The list is not random: actives were taken first. Their share in the collection is about 3.7%.

SMILES | PGE2 EP2 inh | OX1R antag-1 | EP2 mod | CHO parental Ca | GPR7 antagonist | OX1R antag-2
ClCC[N+]12CC[N+](CCCl)(CC1)C2 (tested in a mixture with another compound) | 46* | · | 13 | · | · | ·
NC(N)=Nc1ccc2[nH]c3c(c2c1)C[C@@]1(O)[C@H]2Cc4ccc(O)c5c4[C@@]1(CCN2CC1CC1)[C@H]3O5 | 14 | 12 | -2 | 4 | · | 10
Cc1ccc(/C=C2/Sc3ccc(C(=O)N4CCC5(CC4)OCCO5)cc3NC2=O)cc1 | · | 4 | · | -37 | 1 | -24
COc1ccc(CC2c3cc(OC)c(OC)cc3CCN2C)cc1O (centres undefined) | 16 | 10 | 24 | -24 | -14 | -7
CC(=NCCC1=CCCCC1)c1c(O)n(-c2ccccc2)c(=O)[nH]c1=O | 14 | 6 | 0 | -16 | -5 | -22
CCN(CC)c1ccc(/C=C2\C(=O)NC(=S)N(C)C2=O)o1 | 2 | 55* | -2 | 10 | 6 | -5
CC(C)CCn1c(N)c(C(=O)OCC2CCCO2)c2nc3ccccc3nc21 (centres undefined) | 19 | 53 | 8 | 4 | 6 | 6
O.O.[NH-]C1(C(=O)O)CCCC1.[NH-]C1(C(=O)O)CCCC1.[Ni+2] | 47* | · | 26 | · | · | ·
CCCCCCn1c(O)c(C=Nc2c(C)n(C)n(-c3ccccc3)c2=O)c(=O)[nH]c1=O | 4 | 29 | -3 | -20 | -20 | -23
O=c1[nH]c(=O)n(Cc2ccccc2Cl)c(O)c1/C=C1/C=CC=N1 | 8 | 11 | -77 | -20 | 8 | -18
COc1ccc2[nH]cc(CCN=C(N)N)c2c1 | 4 | 3 | 10 | 10 | -21 | -1
CC[C@]1(OC(=O)CN)C(=O)OCc2c1cc1n(c2=O)Cc2cc3ccccc3nc2-1 | 41* | · | 22 | · | · | ·
CC(C)OCCCNC(=O)c1c(N)n(CC2CCCO2)c2nc3ccccc3nc12 (centres undefined) | 14 | 12 | · | -24 | 15* | -21
COC(=O)C1=C(c2cccc(Cl)c2)C[C@@H]2CC[C@H]1N2C(=O)NCC1CC1 | · | 12 | · | -17 | · | -20
Cc1ccc(OP(=O)(Oc2ccc(C)cc2)N2C=Cc3ccccc3[C@H]2C#N)cc1 | 42* | · | 36 | · | · | ·
Nc1nc(N)c(Cn2ccnc2)c(=O)[nH]1 | 10 | · | -13 | · | · | ·
O=C1NC(=O)N(c2ccc3c(c2)OCO3)C(=O)/C1=C/c1ccc(N2CCCCC2)o1 | 18 | 61* | 17 | -2 | -6 | -5
CCC(=O)c1ccc(OC(=O)N(C)c2ccccc2)cc1 | 9 | 18 | 12 | -11 | -9 | -7
O=c1[nH]c(=O)n(C2CCCCCC2)c(O)c1C=NCC1CCCO1 (centres undefined) | 11 | 6 | 25 | -17 | -5 | -23
O=[N+]([O-])c1ccccc1-c1cc(-c2ccccc2)cc(-c2ccccc2)[n+]1Cc1ccccc1Cl | · | 34 | · | 68* | · | 70*
Cc1ccc(C2(c3ccc(C)c(O)c3C)CCN(C)CC2)c(C)c1O | 112* | · | -45 | · | · | ·
COc1ccc(CC2(CCc3ccncc3)C(=O)NC(=O)NC2=O)cc1OC | 10 | 4 | 45 | 1 | 12 | 6
C/C(N[O-])=C(\C)[N+]([O-])=[Rh][Cl].CC(=N\[O-])/C(C)=N/[O-].c1ccc([PH+](c2ccccc2)c2ccccc2)cc1 | 41* | · | 26 | · | · | ·
NC(=O)c1ccc(C(=O)Nc2ccc([As](=O)(O)O)cc2)cc1 | 2 | 7 | 8 | -12 | -7 | -8
NC(=O)c1cc(N2CC2)c([N+](=O)[O-])cc1[N+](=O)[O-] | 14 | 74* | -1 | 1 | · | 5
SMILES | PGE2 EP2 inh | OX1R antag-1 | EP2 mod | CHO parental Ca | GPR7 antagonist | OX1R antag-2
COC12C(COC(N)=O)C3=C(C(=O)C(C)=C(N)C3=O)N1CC1C2N1C (centres undefined) | 16 | 57* | 0 | -6 | -6 | 4
N#CC(CCN1CCOCC1)(c1ccccc1)c1ccccc1 | · | 22 | · | -8 | 8 | -9
CC1=C(O)C(=O)C=C2C1=CC=C1[C@@]2(C)CC[C@@]2(C)[C@@H]3C[C@](C)(C(=O)O)CC[C@]3(C)CC[C@]12C | 110* | · | -41 | · | · | ·
Cc1nc2cc(F)ccc2n1C1CCN(Cc2nnnn2CCc2ccccc2)CC1 | 8 | 8 | -15 | -4 | -6 | -18
NC(=O)c1cc([N+](=O)[O-])cc([N+](=O)[O-])c1 | 12 | · | -16 | · | · | ·
CC(=O)[O][Hg][c]1ccccc1 | 113* | · | -40 | · | · | ·
CCOc1ccc(-n2c(O)c(N=Nc3c(C)n(C)n(-c4ccccc4)c3=O)c(=O)[nH]c2=O)cc1 | 6 | 39* | -21 | 6 | -5 | -2
CCC1=C(C[C@H]2NCCc3cc(OC)c(OC)cc32)C[C@H]2c3ccccc3CCN2C1 | 52* | · | 21 | · | · | ·
CCCCCCOC(=O)c1ccccc1N | 8 | 10 | 64* | 2 | -4 | -5
O=C1NC(=S)NC(=O)C1=Cc1cccn1-c1ccc(O)cc1 | 112* | · | -113 | · | -8 | ·
O=C(c1c[nH]cc1-c1ccccc1)c1cccc2ccccc12 | 8 | 25 | 37 | 40* | 0 | 41
CP(C)(=O)CCC(=O)O | 6 | 6 | 10 | 0 | 0 | -8
CC(=O)O/C(=C1\C[C@@H]2[C@H]3CC=C4C[C@@H](OC(C)=O)CC[C@]4(C)[C@@H]3CC[C@@]2(C)C1=O)C(F)(F)F | 47* | · | 39 | · | · | ·
CC[C@@]1(O)C(=O)OCc2c1cc1n(c2=O)Cc2cc3ccccc3nc2-1 | 6 | 55 | -1 | -8 | -9 | -5
Cc1cc(O)ccc1Cl | 18 | · | -29 | · | · | ·
CN1CC=C(c2c[nH]c3ccccc23)CC1 | 8 | 8 | 3 | 11 | -10 | -6
COC(=O)c1ccc(N2CCN(C)CC2)c([N+](=O)[O-])c1 | 9 | 44* | -2 | -17 | -3 | -22
CCOC(=O)c1sc(N=Nc2c(O)[nH]c(=O)[nH]c2=O)c(C(=O)OCC)c1C | 7 | 7 | 11 | 4 | 2 | -6
CN(C(=O)COC(=O)c1cn(C)c2ccccc12)C1CCCCC1 | · | 38* | · | -12 | · | 22
COc1cc2c(cc1OC)[C@@]13CCN4C=C5CCO[C@H]6CC(=O)N2[C@H]1[C@H]6[C@H]5C[C@H]43 | 53* | · | -9 | · | · | ·
C[n+]1c(-c2ccccc2)sc2ccccc21 | · | 2 | · | -8 | 13 | -4
O=S(=O)(c1ccc(F)cc1)N1CCCCC1c1cccnc1 (centres undefined) | 7 | 11 | -13 | -11 | -4 | -13
O=C1NC(=O)N(c2ccccc2)C(=O)/C1=C/c1ccoc1 | 6 | 9 | -61 | 3 | -1 | 14
COc1cc(/C=C(/C)[N+](=O)[O-])ccc1OCc1ccccc1Cl | 20 | 29 | -47 | 54* | 2 | 37
CC1CCCN(c2ccc(C(=O)N3CCC4(CC3)OCCO4)cc2[N+](=O)[O-])C1 (centres undefined) | -3 | 11 | -24 | 2 | -1 | -15
